{
  "source": "ChEMBL document CHEMBL3085663",
  "about": "“Hypoxia-targeting carbonic anhydrase IX inhibitors by a new series of nitroimidazole-sulfonamides/sulfamides/sulfamates” (J Med Chem, 2013)",
  "key": {"HT-29 [1]": {"tested_on": "HT-29", "assay": "Antitumor activity against human HT-29 cells xenografted in NMRI-nu mouse assessed as time to reach 4x starting volume of tumor at 5 mg/kg, iv administered on day 3 for 3 weeks (reference value: 14.07 days)", "assay_type": "functional", "how_it_was_run": "(§1)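 HT-29 cells in Matrigel were injected s.c. into the lateral flank of adult NMRI-nu mice (28−32 g). Dosing started at a tumour volume of 250 mm³ and was given i.v. One arm received 10 mg/kg daily for 3 days in 0.9% NaCl with 1% DMSO via the lateral tail vein. The other arm received 5 mg/kg at day 3. The schedule was repeated over 3 weeks. Read-out was time to reach 4× starting tumour volume against vehicle.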"}, "Mus musculus [2]": {"tested_on": "Mus musculus", "assay": "Toxicity in NMRI-nu mouse xenografted with HT-29 cells assessed as body weight loss at 5 mg/kg, iv administered on day 3 for 3 weeks", "assay_type": "organism-based", "design": "dose 5 mg/kg, route intravenous", "conditions": "in vivo, 504 h"}, "HT-29 [3]": {"tested_on": "HT-29", "assay": "Antitumor activity against human HT-29 cells xenografted in NMRI-nu mouse assessed as tumor growth inhibition at 5 mg/kg, iv administered on day 3 for 3 weeks", "assay_type": "functional, organism-based", "design": "dose 5 mg/kg", "how_it_was_run": "as §1"}, "HeLa [4]": {"tested_on": "HeLa", "assay": "Reduction in hypoxia-induced extracellular acidosis in human HeLa cells at 1 mM after 24 hrs", "assay_type": "functional, cell-based", "how_it_was_run": "(§2)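 Exponentially growing HT-29 or HeLa cells were cultured in DMEM with 10% FBS, under hypoxia (0.2% O₂, 5% CO₂, balance N₂) or normoxia (20% O₂, 5% CO₂). Compounds were added in medium with 1% DMSO at final 0.1 or 1 mM. Medium pH was measured before and immediately after incubation, reported as ΔpHe, as mean ± SD of at least three independent experiments.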"}, "Mus musculus [5]": {"tested_on": "Mus musculus", "assay": "Toxicity in NMRI-nu mouse xenografted with HT-29 cells assessed as body weight loss at 10 mg/kg, iv administered 3 days per week for 3 weeks", "assay_type": "organism-based", "design": "dose 10 mg/kg, route intravenous", "conditions": "in vivo"}, "HT-29 [6]": {"tested_on": "HT-29", "assay": "Reduction in hypoxia-induced extracellular acidosis in human HT-29 cells at 1 mM after 24 hrs", "assay_type": "functional, cell-based", "how_it_was_run": "as §2"}, "HeLa [7]": {"tested_on": "HeLa", "assay": "Reduction in hypoxia-induced extracellular acidosis in human HeLa cells after 24 hrs", "assay_type": "functional, cell-based", "how_it_was_run": "as §2"}, "HT-29 [8]": {"tested_on": "HT-29", "assay": "Reduction in hypoxia-induced extracellular acidosis in human HT-29 cells after 24 hrs", "assay_type": "functional, cell-based", "how_it_was_run": "as §2"}, "HT-29 [9]": {"tested_on": "HT-29", "assay": "Antitumor activity against human HT-29 cells xenografted in NMRI-nu mouse assessed as time to reach 4x starting volume of tumor at 10 mg/kg, iv administered 3 days per week for 3 weeks (reference value: 14.07 days)", "assay_type": "functional", "how_it_was_run": "as §1"}, "HT-29 [10]": {"tested_on": "HT-29", "assay": "Antitumor activity against human HT-29 cells xenografted in NMRI-nu mouse assessed as tumor growth inhibition at 10 mg/kg, iv administered 3 days per week for 3 weeks", "assay_type": "functional, organism-based", "design": "dose 10 mg/kg", "how_it_was_run": "as §1"}, "Carbonic anhydrase 9": {"target": "Carbonic anhydrase 9 (Homo sapiens, UniProt Q16790)", "assay": "Inhibition of recombinant human catalytic domain of carbonic anhydrase-9 preincubated for 15 mins by stopped-flow CO2 hydration assay"}, "Carbonic anhydrase 2": {"target": "Carbonic anhydrase 2 (Homo sapiens, UniProt P00918)", "assay": "Inhibition of full length human cytosolic carbonic anhydrase-2 preincubated for 15 mins by stopped-flow CO2 hydration assay"}, "Carbonic anhydrase 1": {"target": "Carbonic anhydrase 1 (Homo sapiens, UniProt P00915)", "sequence (P00915 whole entry)": "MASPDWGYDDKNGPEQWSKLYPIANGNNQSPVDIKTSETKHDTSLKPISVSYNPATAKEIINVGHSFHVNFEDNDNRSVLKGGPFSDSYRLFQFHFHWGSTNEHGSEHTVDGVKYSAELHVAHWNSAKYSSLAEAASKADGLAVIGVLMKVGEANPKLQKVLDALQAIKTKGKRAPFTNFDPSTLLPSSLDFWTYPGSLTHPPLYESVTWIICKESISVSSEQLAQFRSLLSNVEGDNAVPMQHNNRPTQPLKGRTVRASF", "assay": "Inhibition of full length human cytosolic carbonic anhydrase-1 preincubated for 15 mins by stopped-flow CO2 hydration assay"}, "Carbonic anhydrase 12": {"target": "Carbonic anhydrase 12 (Homo sapiens, UniProt O43570)", "sequence (O43570 whole entry, the tested form may be a part)": "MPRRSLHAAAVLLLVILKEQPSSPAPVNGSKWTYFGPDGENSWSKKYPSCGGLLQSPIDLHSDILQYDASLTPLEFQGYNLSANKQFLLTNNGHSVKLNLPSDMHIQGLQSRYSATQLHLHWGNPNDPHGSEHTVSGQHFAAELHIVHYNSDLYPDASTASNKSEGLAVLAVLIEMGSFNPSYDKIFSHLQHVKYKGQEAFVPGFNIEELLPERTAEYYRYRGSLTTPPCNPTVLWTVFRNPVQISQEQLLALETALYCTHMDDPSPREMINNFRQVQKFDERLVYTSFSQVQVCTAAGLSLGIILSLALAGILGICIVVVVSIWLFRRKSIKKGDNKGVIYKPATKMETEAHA", "assay": "Inhibition of recombinant human catalytic domain of carbonic anhydrase-12 preincubated for 15 mins by stopped-flow CO2 hydration assay"}, "HeLa [11]": {"tested_on": "HeLa", "assay": "Reduction in hypoxia-induced extracellular acidosis in human HeLa cells at 0.1 to 1 mM after 24 hrs", "assay_type": "functional, cell-based", "how_it_was_run": "as §2"}},
  "note": "Active and inactive are the calls of the source. No cut-off for these calls is given here.",
  "data": [
    {"smiles": "COc1cccc2c1C(=O)c1c(O)c3c(c(O)c1C2=O)C[C@@](O)(C(=O)CO)C[C@@H]3O[C@H]1C[C@H](N)[C@H](O)[C@H](C)O1", "note": "[DOXORUBICIN]", "values": [
      {"measurement": "Time", "setting": "HT-29 [1]", "result": 23.39, "unit": "days"},
      {"measurement": "Activity", "setting": "Mus musculus [2]", "result": "Non-toxic"},
      {"measurement": "TGI", "setting": "HT-29 [3]", "result": "Active"}
    ]},
    {"smiles": "Cc1ncc([N+](=O)[O-])n1CCNS(N)(=O)=O", "note": "[DTP-348]", "values": [
      {"measurement": "Activity", "setting": "HeLa [4]", "result": "Active"},
      {"measurement": "Activity", "setting": "Mus musculus [5]", "result": "Non-toxic"},
      {"measurement": "Activity", "setting": "HT-29 [6]", "result": "Active"},
      {"measurement": "Activity", "setting": "HeLa [7]", "result": "Dose-dependent effect"},
      {"measurement": "Activity", "setting": "HT-29 [8]", "result": "Dose-dependent effect"},
      {"measurement": "Time", "setting": "HT-29 [9]", "result": 25.43, "unit": "days"},
      {"measurement": "TGI", "setting": "HT-29 [10]", "result": "Active"}
    ]},
    {"smiles": "Cc1ncc([N+](=O)[O-])n1CCNC(=S)Nc1ccc(S(N)(=O)=O)cc1", "values": [
      {"measurement": "Activity", "setting": "HeLa [4]", "result": "Active"},
      {"measurement": "Activity", "setting": "HT-29 [6]", "result": "Active"},
      {"measurement": "Ki", "setting": "Carbonic anhydrase 9", "result": 0.0073, "unit": "µM"}
    ]},
    {"smiles": "NS(=O)(=O)NCCn1ccnc1[N+](=O)[O-]", "values": [
      {"measurement": "Ki", "setting": "Carbonic anhydrase 9", "result": 0.041, "unit": "µM"}
    ]},
    {"smiles": "NS(=O)(=O)c1ccc(CCNC(=O)Cn2ccnc2[N+](=O)[O-])cc1", "values": [
      {"measurement": "Ki", "setting": "Carbonic anhydrase 9", "result": 0.008, "unit": "µM"}
    ]},
    {"smiles": "Cc1ncc([N+](=O)[O-])n1CCNC(=S)NCc1ccc(S(N)(=O)=O)cc1", "values": [
      {"measurement": "Ki", "setting": "Carbonic anhydrase 9", "result": 0.0072, "unit": "µM"}
    ]},
    {"smiles": "CS(=O)(=O)NCCn1ccnc1[N+](=O)[O-]", "values": [
      {"measurement": "Ki", "setting": "Carbonic anhydrase 2", "result": "> 20", "unit": "µM"},
      {"measurement": "Ki", "setting": "Carbonic anhydrase 9", "result": "> 20", "unit": "µM"},
      {"measurement": "Ki", "setting": "Carbonic anhydrase 1", "result": "> 20", "unit": "µM"},
      {"measurement": "Ki", "setting": "Carbonic anhydrase 12", "result": "> 20", "unit": "µM"}
    ]},
    {"smiles": "Cc1ncc([N+](=O)[O-])n1CCNS(C)(=O)=O", "values": [
      {"measurement": "Ki", "setting": "Carbonic anhydrase 2", "result": "> 20", "unit": "µM"},
      {"measurement": "Ki", "setting": "Carbonic anhydrase 9", "result": "> 20", "unit": "µM"},
      {"measurement": "Ki", "setting": "Carbonic anhydrase 1", "result": "> 20", "unit": "µM"},
      {"measurement": "Ki", "setting": "Carbonic anhydrase 12", "result": "> 20", "unit": "µM"}
    ]},
    {"smiles": "Cc1ncc([N+](=O)[O-])n1CCNC(=S)NCCc1ccc(S(N)(=O)=O)cc1", "values": [
      {"measurement": "Activity", "setting": "HeLa [4]", "result": "Active"},
      {"measurement": "Activity", "setting": "HT-29 [6]", "result": "Active"},
      {"measurement": "Ki", "setting": "Carbonic anhydrase 9", "result": 0.0083, "unit": "µM"},
      {"measurement": "Activity", "setting": "HeLa [11]", "result": "Active"}
    ]},
    {"smiles": "Cc1ncc([N+](=O)[O-])n1CCOS(N)(=O)=O", "values": [
      {"measurement": "Activity", "setting": "HeLa [4]", "result": "Active"},
      {"measurement": "Activity", "setting": "HT-29 [6]", "result": "Active"}
    ]},
    {"smiles": "Cc1nccn1CCCNS(N)(=O)=O", "values": [
      {"measurement": "Ki", "setting": "Carbonic anhydrase 9", "result": 0.021, "unit": "µM"}
    ]}
  ]
}
